Bioassay records deposited in PubChem BioAssay by Sanford-Burnham Center for Chemical Genomics.
Not all results are given here.
Apaf1 activ: activators of human Apaf-1 apoptosome, primary screen, biochemical, DEVD-Rh110 fluorescence, uHTS; Apaf-1 apoptosome caspase-3 activation; hits give low values; activity change, negative = activation, % at 20 µM; 0.31% of 330,000 active; AID 489031, 2010;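 active = activity change at or below -40% at 20 µM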
Target sequence (O14727 whole entry, looked up): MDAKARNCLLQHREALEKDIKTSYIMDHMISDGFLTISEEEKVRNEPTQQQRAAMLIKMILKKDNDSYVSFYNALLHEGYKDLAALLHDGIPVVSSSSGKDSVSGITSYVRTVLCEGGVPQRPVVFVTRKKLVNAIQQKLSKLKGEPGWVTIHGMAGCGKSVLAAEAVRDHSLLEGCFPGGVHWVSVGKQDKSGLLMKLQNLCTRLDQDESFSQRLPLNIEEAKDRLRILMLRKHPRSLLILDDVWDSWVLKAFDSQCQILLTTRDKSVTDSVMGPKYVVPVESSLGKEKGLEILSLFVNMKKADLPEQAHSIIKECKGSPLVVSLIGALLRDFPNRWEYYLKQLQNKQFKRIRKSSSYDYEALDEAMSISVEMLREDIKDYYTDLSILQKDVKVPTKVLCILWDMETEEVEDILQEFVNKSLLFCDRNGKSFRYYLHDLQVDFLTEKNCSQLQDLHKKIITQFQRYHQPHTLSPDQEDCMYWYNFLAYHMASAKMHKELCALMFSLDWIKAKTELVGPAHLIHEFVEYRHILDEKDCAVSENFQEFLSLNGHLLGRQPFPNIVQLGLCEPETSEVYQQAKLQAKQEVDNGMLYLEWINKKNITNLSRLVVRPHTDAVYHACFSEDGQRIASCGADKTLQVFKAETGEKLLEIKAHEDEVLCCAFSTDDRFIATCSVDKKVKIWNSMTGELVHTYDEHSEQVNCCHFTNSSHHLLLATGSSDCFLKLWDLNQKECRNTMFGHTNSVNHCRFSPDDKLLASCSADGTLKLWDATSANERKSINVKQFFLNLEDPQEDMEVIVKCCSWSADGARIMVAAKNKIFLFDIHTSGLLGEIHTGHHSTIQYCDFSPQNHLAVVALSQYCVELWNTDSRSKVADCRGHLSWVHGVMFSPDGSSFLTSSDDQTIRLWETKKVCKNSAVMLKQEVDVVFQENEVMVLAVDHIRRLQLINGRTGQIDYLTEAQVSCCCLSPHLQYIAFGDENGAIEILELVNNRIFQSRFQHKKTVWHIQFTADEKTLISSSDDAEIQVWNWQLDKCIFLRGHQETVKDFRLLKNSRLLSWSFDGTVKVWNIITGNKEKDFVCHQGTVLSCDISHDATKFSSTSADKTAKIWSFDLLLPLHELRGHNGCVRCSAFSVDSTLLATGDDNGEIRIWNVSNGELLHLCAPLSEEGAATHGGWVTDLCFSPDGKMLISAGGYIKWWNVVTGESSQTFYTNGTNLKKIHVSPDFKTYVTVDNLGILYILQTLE
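System: Reconstituted apoptosome of Apaf-1, cytochrome c, caspase-9, procaspase-3 | Reagent: dATP, cytochrome c, and (Z-DEVD)2-Rh110 caspase-3 substrate | Times: 30 min compound preincubation and 50 min reaction, both room temperature | Detection: Caspase-3-released Rh110 fluorescence, 540 nm emission, 480 nm excitation | Measure: Caspase-3 activity via Apaf-1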
Rh110 interf act: Rh110 fluorescence interference by putative Apaf-1 activators, confirmation, artefact control for Apaf-1 activator project, biochemical, 20 µM. shares compounds with Apaf1 activ. quenched caspase reaction, Ex480/Em540. fluorescence interference (activity change), % at 20 µM, hits read low. 980 tested, under 10 active. AID 504616, 2011;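 active = mean activity change at or below -40% when tested at 20 µM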
Apaf-1 act conf: Apaf-1 activators, single-dose retest, confirmation, biochemical, fluorescence, DEVD-Rh110, 20 µM | shares compounds with Apaf1 activ | reconstituted apoptosome caspase-3 activity; hits give low values | activity change, negative = activation, % at 20 µM | 5% of 980 active | AID 504617, 2011;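 active = mean activity change at or below -40%, meaning activation of 40% or more, at 20 µM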
Fluor interf act: fluorescence interference of Apaf-1 activator hits, dose response, artefact control for Apaf-1 activator project | shares compounds with Apaf1 activ | fluorescence interference counterscreen, Apaf-1 activator assay | EC50, µM | 55 tested, under 10 active | AID 588592, 2011; call rule not given here
Each line names hits and unclear results; the compound was inactive in the other large screens (follow-up assays come after a bar, where shown).

COc1cc(/C=C2/C(=O)N(c3ccccc3)N=C2C)ccc1OS(=O)(=O)c1ccccc1	none
Oc1ccc(N=Cc2ccc(-c3cccs3)s2)cc1	none
COc1ccc(-c2oc3ccc(-c4cc(OC)c(OC)c(OC)c4)cc3c2-c2ccc(OC)cc2)cc1	Apaf1 activ -211 | Rh110 interf act inactive | Apaf-1 act conf inactive
Cc1cccc(OCc2n(CC(=O)OC3CC(C)CCC3C(C)C)c3ccccc3[n+]2C)c1 (stereo not given)	none
Cc1ccccc1NC(=S)Nc1cccc2cnccc12	none
Cc1noc(C)c1NC(=O)N(C)C[C@H]1Oc2ccc(NC(=O)CCN3CCOCC3)cc2C(=O)N([C@H](C)CO)C[C@@H]1C	Apaf1 activ -45.7 | Rh110 interf act inactive | Apaf-1 act conf inactive
N#Cc1cn(Cc2ccncc2)c(=O)[nH]c1=O	Apaf1 activ -182 | Rh110 interf act inactive | Apaf-1 act conf inactive
O=C1C(Cl)=C(NCCCO)C(=O)c2ccccc21	none
CC(C)(C)c1ccc(C(=O)NNc2cc(N3CCCCC3)nc(N3CCCCC3)n2)cc1	none
N#Cc1c(N)n(CCc2ccc(F)cc2)c2nc3ccccc3nc12	none
CCc1ccc(S(=O)(=O)/N=C2\C=C(Nc3cccc(C(=O)O)c3)C(=O)c3ccccc32)cc1	none
CCC(C)(C)C1CCc2c(sc(N)c2C(N)=O)C1 (stereo not given)	Apaf1 activ -47.9 | Rh110 interf act inactive | Apaf-1 act conf inactive
O=C(Nc1ccc(Cl)c(Cl)c1)Nc1nc(-c2ccccc2)cs1	Apaf1 activ -366 | Rh110 interf act inactive | Apaf-1 act conf inactive
Cc1ccc(NC(=O)c2ccc(CN3CCc4ccccc4C3)cc2)cc1	none
CC(C)C(NS(=O)(=O)c1ccc2c(c1)oc(=O)n2C)C(=O)N1CCN(C2CCCCC2)CC1 (stereo not given)	Apaf1 activ -53.8 | Rh110 interf act inactive | Apaf-1 act conf inactive
CC(Cn1nnc2ccccc21)C(=O)O (stereo not given)	Apaf1 activ -107 | Rh110 interf act inactive | Apaf-1 act conf inactive
O=C(O)/C=C/C(=O)c1ccc(O)cc1	Apaf1 activ -83 | Rh110 interf act inactive | Apaf-1 act conf inactive
CCOc1cccc(N(C(=O)C2COc3ccccc3O2)C(C(=O)NC2CCCCC2)c2ccc(O)cc2)c1 (stereo not given)	none
COc1ccc(C2=Nn3c(nnc3-c3ccccc3F)SC2)cc1OC1CCCC1	none
CCN1CCN(C(=O)CN(c2cc(OC)ccc2OC)S(C)(=O)=O)CC1	Apaf1 activ -191 | Rh110 interf act inactive | Apaf-1 act conf inactive
C[C@@H]1CCCCCCCCC(=O)OCCN[C@H](C)CCCCCCCCC(=O)OCCN[C@H](C)CCCCCCCCC(=O)OCCN1	none
COCCn1c(N)c(C(=O)NCC2CCCO2)c2nc3ccccc3nc21 (stereo not given)	none
CC(=O)c1cccc(NC(=S)Nc2cccc3ccccc23)c1	none
CCN(C(=S)NC(=O)c1ccco1)c1cccc2ccccc12	none
COc1cccc(CNC(=O)CN2C(=O)COc3ccc(S(=O)(=O)N4CCCC4)cc32)c1	Apaf1 activ -82 | Rh110 interf act inactive | Apaf-1 act conf inactive
Cc1onc(-c2ccccc2Cl)c1C(=O)N[C@@H]1C(=O)N2[C@@H]1SC(C)(C)[C@@H]2C(=O)O	none
O=C1c2ccccc2C(=O)c2c1oc(C(F)(F)F)c2C(=O)c1ccccc1	none
COc1ccc2c(c1OC)C(=O)OC2C1c2c(cc3c(c2OC)OCO3)CCN1C (stereo not given)	none
Cc1ccc(NC2=C(N3CCOCC3)C(=O)c3ccccc3C2=O)cc1	none
Cc1c(Cl)cnc(NC(=O)COC(=O)c2ccc([N+](=O)[O-])s2)c1Cl	none
Cc1ccc(N=Cc2cccc(O)c2O)c(C)c1	none
CCN(CC)CCn1c2c(c(SCC(=O)Nc3nccs3)nc1=O)CCCC2	Apaf1 activ -50 | Rh110 interf act inactive | Apaf-1 act conf inactive
CCN(CC)S(=O)(=O)c1ccc(Cl)c(NC(=O)c2ccc(C#N)cc2)c1	Apaf1 activ -270.3 | Rh110 interf act inactive | Apaf-1 act conf inactive
CCOc1ccccc1NC(=O)C(CC(C)C)NC(=O)C1CCCCC1 (stereo not given)	Apaf1 activ -53.1 | Rh110 interf act inactive | Apaf-1 act conf inactive
CC1(C(=O)O)Oc2cccnc2NC1=O (stereo not given)	Apaf1 activ -221 | Rh110 interf act inactive | Apaf-1 act conf inactive
